Among the data in ChEMBL document CHEMBL1123895, “Synthesis and anti-HIV activity of various 2'- and 3'-substituted 2',3'-dideoxyadenosines: a structure-activity analysis” (1987) are EC50, CC50 and Ratio values, retold here.

Each structure is given as a SMILES string.

The subject of experiment [1] is MT4. Briefly: (§1) Anti-HIV activity was determined as dose required to protect 50% of the HIV-infected MT-4 cells against destruction. The format is functional. To be noted: Homo sapiens, read-out: ED50 (the source's name). In outline:
(§2)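 MT-4 cells infected with HIV at 10 CCID50 per well, incubated 5 days with a range of compound concentrations. Viable cells counted in a blood cell counting chamber after trypan blue staining.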

Experiment [2] has as its system MT4. Briefly: Cytotoxicity was determined as the dose required to reduce the viability of uninfected MT-4 cells by 50%. The format is functional. The settings on record: Homo sapiens, read-out: CD50 (the source's name). In outline:
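Mock-infected MT-4 cells incubated 5 days with a range of compound concentrations. Viable cells counted in a blood cell counting chamber after trypan blue staining.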

The nature of experiment [3]: Selectivity ratio CD50 to ED50. It counts as functional. In outline:
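Ratio of CD50 to ED50. CD50 is from uninfected MT-4 cells and ED50 from MT-4 cells infected with HIV at 10 CCID50 per well. Both are read after 5 days with compound by trypan blue viable cell counting in a blood cell counting chamber.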

The test system of experiment [4] is MT4. The description is as §1. To be noted: read-out: ED50 (the source's name). The format is functional, Homo sapiens. In outline: as §2

Turning to `[N-]=[N+]=N[C@@H]1C[C@@H](CO)O[C@H]1n1cnc2c(N)ncnc21`, the EC50 in the experiment on MT4 [1] was 215 µM. For the same compound, in the experiment with MT4 [2], the CC50 was above 625 µM. For the same compound, the Ratio in experiment [3] is above 2.9.

For the compound `Nc1ncnc2c1ncn2[C@H]1CC[C@@H](CO)O1`, the CC50 with MT4 [2] came to 889 µM. Moreover, the EC50 in the experiment on MT4 [4] (Homo sapiens, MT4) is 6.2 µM. Besides, the Ratio in experiment [3] came out at 148.

Take `Nc1ncnc2c1ncn2[C@H]1C[C@H](F)[C@@H](CO)O1` (stereo in doubt; 13) [listing 1 of 2 here]: the Ratio in experiment [3] was above 2.8.

`Nc1ncnc2c1ncn2[C@H]1C[C@H](F)[C@@H](CO)O1` (stereo in doubt; 12) [listing 1 of 2 here]: in experiment [3], the Ratio came out at 11.1.

For `Nc1ncnc2c1ncn2[C@H]1C[C@H](F)[C@@H](CO)O1` (stereo in doubt; 13) [listing 2 of 2 here], the CC50 in the experiment with MT4 [2] was above 625 µM. Further, the EC50 in the experiment with MT4 [4] was determined as 221 µM.

Consider `[N-]=[N+]=N[C@H]1C[C@@H](CO)O[C@H]1n1cnc2c(N)ncnc21`, for which the CC50 in the experiment on MT4 [2] worked out at 625 µM. In the experiment with MT4 [4] (Homo sapiens, MT4), the EC50 worked out at 55 µM. Also, the Ratio in experiment [3] was 11.4.

On to `Cc1cn([C@H]2C[C@H](N=[N+]=[N-])[C@@H](CO)O2)c(=O)[nH]c1=O` [ZIDOVUDINE], for which the CC50 in the experiment with MT4 [2] amounted to 4 µM. In addition, the EC50 in the experiment on MT4 [4] (Homo sapiens, MT4) was 0.006 µM. In addition, the Ratio in experiment [3] came to 666.

On to `Nc1ncnc2c1ncn2[C@@H]1O[C@H](CO)C[C@H]1F`, for which the EC50 in the experiment with MT4 [1] was above 625 µM. In addition, the CC50 in the experiment on MT4 [2] is above 625 µM.

For the compound `Nc1ncnc2c1ncn2[C@@H]1O[C@H](CO)C[C@@H]1F` [LODENOSINE], in the experiment on MT4 [2], the CC50 was above 625 µM. Also, in the experiment on MT4 [4] (Homo sapiens, MT4), the EC50 turned out to be 35 µM. The Ratio in experiment [3] was above 18.

Regarding `Nc1ncnc2c1ncn2[C@H]1C[C@H](F)[C@@H](CO)O1` (stereo in doubt; 12) [listing 2 of 2 here], the EC50 with MT4 [4] came out at 50 µM.

As to `Nc1ncnc2c1ncn2[C@H]1C=C[C@@H](CO)O1`, the CC50 with MT4 [2] was determined as 34 µM. Besides, the EC50 with MT4 [4] (Homo sapiens, MT4) is above 25 µM. Further, in experiment [3], the Ratio is below 1.2.
